Compound activity as filed in PubChem.
This is a sample that favours compounds with a hit; in the whole collection about 2.6% have one here.
Rce1 inhib = blocks yeast Ras-converting enzyme. calls only. AID 2563. yeast membranes, quenched prenylated peptide cleavage fluorescence. 290,000 compounds, 0.27% hits;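 active = fall in fluorescence gain of 50% or more versus controls, with final raw signal at or below 3038400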;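 note: plate controls were neutral control wells for no effect and wells lacking membranes for full effect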
TAAR1 ag = agonists of human TAAR1; Q96RJ0; CHO RD-HGA16 TAAR1, Fluo-8 calcium fluorescence; vehicle wells 0%, saturating PEA agonist 100%; activation, % at 3 µM; 360,000 compounds, 0.99% hits; AID 624467;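 active = activation above the mean activation of all test compounds in the run plus 3 SD, cut at about 38% in these data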
Target sequence (Q96RJ0 whole entry, looked up): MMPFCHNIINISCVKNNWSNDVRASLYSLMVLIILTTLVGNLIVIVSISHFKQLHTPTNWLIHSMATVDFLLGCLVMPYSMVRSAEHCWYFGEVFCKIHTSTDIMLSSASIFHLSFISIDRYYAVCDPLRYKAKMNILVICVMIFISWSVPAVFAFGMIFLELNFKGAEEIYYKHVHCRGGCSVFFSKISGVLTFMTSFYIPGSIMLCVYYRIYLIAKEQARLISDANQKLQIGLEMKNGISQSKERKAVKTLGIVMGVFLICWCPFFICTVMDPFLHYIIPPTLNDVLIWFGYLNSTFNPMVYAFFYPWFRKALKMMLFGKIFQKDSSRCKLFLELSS
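System: CHO RD-HGA16 cells carrying human TAAR1 plus Gα16; Incubation: 17-24 h seeding, 75 min 37 °C dye, 30 min RT; Measured by: Fluo-8 fluorescence, 5 s baseline then 140 s kinetic read; Control set: DMSO and PEA EC100; Replication: single well for each compound.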
VLA-4 inh = inhibition in a human VLA-4 binding assay. VLA-4 expressing cells, ligand binding flow cytometry. P13612. 330,000 compounds, 0.2% hits. AID 2557. inhibition, % (about 7 µM as worked out from the volumes in the protocol); in the data active = inhibition above about 50%
TAAR1 antagonist = antagonists of human TAAR1; CHO RD-HGA16 TAAR1, Fluo-8 calcium fluorescence, antagonist; Q96RJ0; inhibition, % at 3 µM; 360,000 compounds, 1.5% hits;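 active = inhibition above a per-plate cutoff, the mean inhibition of test compounds on that plate plus 3 SD, cut at about 49% in these data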;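 note: 0% = DMSO plus EC80 beta-PEA response and 100% = DMSO alone without agonist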
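Test system: hTAAR1-expressing CHO RD-HGA16 cells, Gα16-coupled; Probe or stimulus: EC80 β-phenethylamine stimulus; Compound dosing: single nominal final test compound concentration of 3 µM; Timing: 140 s kinetic read after compound, 140 s after agonist; Signal: Fluo-8 calcium-sensitive fluorescence; Measure: % inhibition of agonist calcium response; Controls: DMSO and EC80 PEA controls.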
Platelet DG rel = platelet dense granule release activity | human platelet-rich plasma, SFLLRN dense granule ATP release, luminescence | inhibition, %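 (compounds screened at 7.5 µM in platelet-rich plasma)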 | 300,000 compounds, 0.22% hits | AID 1663;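 active = mean replicate score, as percent of positive control, at or above 50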
TAAR1 ag conf = confirmation of human TAAR1 agonists | shares compounds with TAAR1 ag | CHO RD-HGA16 TAAR1, Fluo-8 calcium fluorescence; scaled: DMSO 0%, maximal phenethylamine 100% | activation, % at 3 µM | 2,400 compounds, 82% hits | AID 651783;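 active = activation above a cutoff set at the run's mean compound activation plus 3 SD, cut at about 39% in these data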
Ga16 ag counter = counter-screen for TAAR1 agonists: nonselective agonists in parental cells; shares compounds with TAAR1 ag; CHO-Ga16 parental, Fluo-8 calcium fluorescence; normalized to maximal ATP response, DMSO zero; activation, % at 3 µM; 2,400 compounds, 50% hits;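 active = activation above the run cutoff, the mean activation over all tested wells plus 3 SD, cut at about 12% in these data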;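 note: 0% = DMSO wells and 100% = maximal ATP response on the peak over basal ratio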
TAAR1 desensitize = human TAAR1 agonist that also desensitizes the receptor. shares compounds with TAAR1 ag. CHO RD-HGA16 hTAAR1, Fluo-8 calcium, beta-PEA response inhibition. inhibition, % at 3 µM. 2,400 compounds, 46% hits;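 active = inhibition above the run cutoff, the mean inhibition of all test compounds plus 3 SD, cut at about 49% in these data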;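 note: beta-PEA stimulus applied at its EC80; loss of beta-PEA calcium signal after compound pretreatment read as receptor desensitization; 0% = DMSO with beta-PEA at EC80 and 100% = DMSO alone without agonist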
Ga16 antag count = nonselective Ga16 antagonism, counter-screen | 2,400 compounds, 39% hits | shares compounds with TAAR1 ag | CHO-Ga16 ATP-induced calcium, Fluo-8 fluorescence | AID 651952 | inhibition, % at 3 µM;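 active = inhibition above the plate's mean compound inhibition plus 3 SD, computed per plate, cut at about 22% in these data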;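 note: 0% = EC80 ATP with DMSO and 100% = DMSO wells without ATP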
* marks the source's active call; other numbers are inactive results.

What do the screens show for `Brc1ccc2ncnc(Nc3cccc4ccccc34)c2c1`?
Rce1 inhib: inactive; TAAR1 ag: 53*; VLA-4 inh: -21; TAAR1 antagonist: 1; Platelet DG rel: -2; TAAR1 ag conf: 15; Ga16 ag counter: 30*; TAAR1 desensitize: 2; Ga16 antag count: 5

How did O=S(=O)(NC1CCCC1)c1ccc(S(=O)(=O)NC2CCCC2)cc1 do in these assays?
Rce1 inhib: inactive; TAAR1 ag: 57*; VLA-4 inh: 12; TAAR1 antagonist: 27; Platelet DG rel: 0; TAAR1 ag conf: 45*; Ga16 ag counter: 24*; TAAR1 desensitize: 40; Ga16 antag count: 32*

How did OC[C@@H]1CN(Cc2ccc3c(c2)OCO3)C[C@H](n2cnc3c(N4CCCC4)ncnc32)O1 do in these assays?
TAAR1 ag: 2; TAAR1 antagonist: -16

What do the screens show for `COc1ccc(N(C(=O)CCl)C(C(=O)NCCc2ccccc2)c2cccs2)cc1Cl` (stereo not drawn)?
Rce1 inhib: inactive; TAAR1 ag: 40*; VLA-4 inh: -3; TAAR1 antagonist: 28; Platelet DG rel: -1; TAAR1 ag conf: 33; Ga16 ag counter: -1; TAAR1 desensitize: 18; Ga16 antag count: 20

What do the screens show for `Cc1sc2ncnc(N3CCC(C(=O)NNC(=O)COc4ccccc4Cl)CC3)c2c1C`?
Rce1 inhib: inactive; TAAR1 ag: 11; VLA-4 inh: 2; TAAR1 antagonist: 43; Platelet DG rel: 6

How did O=C(Nc1ccc(C(=O)N2CCOCC2)cc1)c1ccccc1Cl do in these assays?
TAAR1 ag: 1; TAAR1 antagonist: -10

Results for CC(C)Oc1ccc(C(CCNCc2ccc(O)cc2)c2ccccc2)cc1 (stereo not drawn) ?
Rce1 inhib: inactive; TAAR1 ag: 70*; VLA-4 inh: 37; TAAR1 antagonist: 36; Platelet DG rel: 6; TAAR1 ag conf: 57*; Ga16 ag counter: 29*; TAAR1 desensitize: 40; Ga16 antag count: 35*

Results for COc1cc(/C=C2/C(=O)NN(c3cccc(Cl)c3)C2=O)cc(OC)c1O ?
Rce1 inhib: inactive; TAAR1 ag: 18; VLA-4 inh: -28; TAAR1 antagonist: 8; Platelet DG rel: 3

What do the screens show for `CCCCCN=C(C)c1c(O)c2ccccc2oc1=O`?
Rce1 inhib: inactive; TAAR1 ag: 58*; VLA-4 inh: -7; TAAR1 antagonist: 16; Platelet DG rel: -2; TAAR1 ag conf: 58*; Ga16 ag counter: 2; TAAR1 desensitize: 12; Ga16 antag count: 2

What do the screens show for `COc1ccc(Br)cc1CSC(=N)N`?
Rce1 inhib: inactive; TAAR1 ag: 46*; VLA-4 inh: -1; TAAR1 antagonist: 16; Platelet DG rel: 1; TAAR1 ag conf: 71*; Ga16 ag counter: 4; TAAR1 desensitize: 42; Ga16 antag count: 9

What do the screens show for `Cc1ccc(S(=O)(=O)N2[C@@H](c3ccc(Cl)c(Cl)c3)C(C(=O)O)=C[C@H]2C(C)(C)C)cc1`?
VLA-4 inh: 31

Results for COc1ccc([C@H]2CC(=O)C=C(c3cccc(Br)c3)C2)cc1 ?
TAAR1 ag: 6; VLA-4 inh: 15; TAAR1 antagonist: 27

Results for Cc1cc(C(=O)Nc2cccc(O)c2)c(C)o1 ?
Rce1 inhib: inactive; TAAR1 ag: 50*; VLA-4 inh: 2; TAAR1 antagonist: 0; Platelet DG rel: -13; TAAR1 ag conf: 50*; Ga16 ag counter: 17*; TAAR1 desensitize: 3; Ga16 antag count: 5
